From PubChem BioAssay
HGIII-sPLA2 inh: human group III sPLA2 inhibitors, primary screen, biochemical, QFRET, BODIPY PC-A2 liposome substrate. Group 3 secretory phospholipase A2 (Homo sapiens), Q9NZ20. QFRET BODIPY PC-A2 liposome hydrolysis, fluorescence. inhibition, % at 12.2 µM. 0.56% of 370,000 active;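 active = inhibition above mean plus 3 SD of compounds lying within the high and low control bounds, cut at about 19% in these data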;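 note: 0% = median of test compound wells and 100% = no enzyme DMSO wells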
Arr AP2 block: inhibitors of beta-arrestin/AP2 binding, primary screen, biochemical, GPCR trafficking, flow cytometry; 0.31% of 340,000 active; inhibition, % at 10 µM; FITC-arrestin peptide / GST-AP2 beads; AP2 beta2 appendage carries R879A mutation;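 active = inhibition above a set limit, near 3 SD of compounds lacking own fluorescence, cut at about 54% in these data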;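 note: plate controls were DMSO wells for no effect and 5 µM unlabelled arrestin peptide for full effect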
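Assay system: GST-AP2 R879A bound to glutathione beads, E. coli-expressed; Medium: PBS with 0.05% Tween 20 and 0.1% BSA; Also added: fluorescein-tagged arrestin peptide at 50 nM final; Timing: 12 min plus 1 h, RT; Measured by: flow cytometry, FL1 (488/535 nm); Evaluation: percent drop in bead-associated FITC signal.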
proCasp7 act: procaspase-7 activators, primary screen, counter-screen for procaspase-3 activator project, biochemical, absorbance, HTS, human; Caspase-7 (Homo sapiens), P55210; recombinant procaspase-7, Ac-DEVD-pNA absorbance 405 nm; D23A/D198A/D206A triple mutant, cannot self-cleave; scale: DMSO 0, 5 µM enzyme 100; activation, % at 8.5 µM; AID 463210, 2010; 0.093% of 330,000 active;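 active = percent activation above the screen-wide mean plus 3 SD, cut at about 25% in these data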
Target sequence (P55210 whole entry D23A/D198A/D206A): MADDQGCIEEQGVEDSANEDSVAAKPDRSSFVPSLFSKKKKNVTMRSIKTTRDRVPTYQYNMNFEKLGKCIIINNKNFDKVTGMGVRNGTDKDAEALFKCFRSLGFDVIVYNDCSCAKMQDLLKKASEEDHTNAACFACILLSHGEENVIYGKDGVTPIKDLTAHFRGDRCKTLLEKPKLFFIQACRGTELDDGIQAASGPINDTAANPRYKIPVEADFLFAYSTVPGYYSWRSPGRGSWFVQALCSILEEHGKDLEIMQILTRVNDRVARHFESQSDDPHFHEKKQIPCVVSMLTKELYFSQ
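Test system: Procaspase-7 triple mutant (PC-7 D3A). Also added: Ac-DEVD-pNA substrate, 400 µM as added. Schedule: 1 h enzyme–compound preincubation and 2 h substrate reaction, both 25 °C. Signal: p-Nitroaniline absorbance at 405 nm, read at 0 and 120 min. Control set: low DMSO alone, high DMSO plus 5 µM PC-7.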
PLCb3 inh: human PLC-beta3 inhibitors, primary screen, biochemical, fluorescence | AID 720704, 2013 | 0.18% of 370,000 active | Purified PLC-beta3, fluorogenic substrate | inhibition, % at 12.2 µM | 1-phosphatidylinositol 4,5-bisphosphate phosphodiesterase beta-3 (Homo sapiens), Q01970; in the data active = inhibition above about 11%;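 note: 0% = median of compound wells on plate and 100% = full blocker control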
PLC-gamma1 inh: PLC-gamma1 enzyme inhibitors, primary screen, biochemical, fluorescence, purified enzyme. 0.84% of 370,000 active. fluorogenic substrate. inhibition, % at 12.2 µM; in the data active = inhibition above about 9.5%
procasp3 activ: activators of human procaspase-3 D3A mutant, primary screen, biochemical, absorbance, PC-3 D3A mutant, single concentration; recombinant procaspase-3 D3A, Ac-DEVD-pNA absorbance 405 nm; activation, % at 8.5 µM; 0.11% of 330,000 active; AID 463141, 2010;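 active = activation above the mean of all tested compounds plus 3 SD, cut at about 21% in these data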;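 note: 0% = DMSO alone and 100% = DMSO wells spiked with extra 5 µM PC-3 D3A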
Target sequence (P42574 whole entry D9A/D28A/D175A): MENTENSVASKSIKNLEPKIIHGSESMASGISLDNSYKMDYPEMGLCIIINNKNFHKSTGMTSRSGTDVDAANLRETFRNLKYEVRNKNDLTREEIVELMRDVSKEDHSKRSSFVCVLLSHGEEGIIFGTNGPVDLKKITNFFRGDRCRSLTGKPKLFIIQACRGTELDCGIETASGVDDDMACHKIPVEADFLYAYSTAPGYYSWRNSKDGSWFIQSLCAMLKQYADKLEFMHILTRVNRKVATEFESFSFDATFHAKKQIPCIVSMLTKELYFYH
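Technique: 405 nm absorbance of p-nitroaniline, reads at 0 and 120 min; Test system: Procaspase-3 D3A mutant; Incubation: 1 h enzyme-compound preincubation, then 2 h substrate reaction, 25 °C; Repeats: singlicate, each compound tested once; Benchmarks: low control DMSO wells, high control DMSO plus 5 µM PC-3 D3A.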
hGIII sPLA2 conf: human group III sPLA2 inhibitors, confirmation, biochemical, QFRET, triplicate; shares compounds with HGIII-sPLA2 inh; recombinant hGIII-sPLA2, BODIPY PC-A2 QFRET fluorescence; inhibition, % at 12.2 µM; 34% of 2,000 active; AID 743280, 2014;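 active = mean inhibition across triplicates above the hit cutoff set in the earlier primary screen, cut at about 19% in these data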;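 note: 0% = enzyme with DMSO and 100% = DMSO wells lacking enzyme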
535nm interf: 535nm fluorescence optical interference, confirmation, artefact control for HGIII-sPLA2 inhibitor project, biochemical, QFRET. inhibition, % at 12.2 µM. shares compounds with HGIII-sPLA2 inh. BODIPY FL product fluorescence interference. 8.5% of 2,000 active;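 active = average inhibition above the solvent-only control mean plus 3 SD, cut at about 6% in these data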;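 note: 0% = DMSO with substrate plus product and 100% = DMSO with substrate alone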
Active calls of the source: *. Sampled rows, rich in hits. Any-hit rate of the full collection: about 1.9%.

For Cc1cc(N(C)C)ccc1N=Nc1ccc(N)cc1 the results were HGIII-sPLA2 inh 26*, Arr AP2 block -12, proCasp7 act -21, PLCb3 inh -4, PLC-gamma1 inh 4, procasp3 activ -19, hGIII sPLA2 conf 38* and 535nm interf 18*.
CCCOc1ccc(C(=O)NCCO)cc1 was read as HGIII-sPLA2 inh -1, Arr AP2 block 5, proCasp7 act -3, PLCb3 inh 6, PLC-gamma1 inh 2 and procasp3 activ -3.
For Cc1ccc(NC(=O)/C(C#N)=N/Nc2ccc(C(=O)O)cc2)c(C)c1 the results were HGIII-sPLA2 inh -2, Arr AP2 block 8, proCasp7 act -14, PLCb3 inh -5, PLC-gamma1 inh 2 and procasp3 activ -4.
Screening O=C(NC1CCC1)C1CCC(=O)N(Cc2ccccc2F)C1 (stereo not given) returned HGIII-sPLA2 inh 6, Arr AP2 block -8, proCasp7 act 6, PLCb3 inh 0, PLC-gamma1 inh 4 and procasp3 activ 1.
Screening Cc1cccc(NCC(=O)NNC(=S)Nc2ccccc2)c1 returned HGIII-sPLA2 inh 23*, Arr AP2 block -20, proCasp7 act -6, PLCb3 inh 0, PLC-gamma1 inh 2, procasp3 activ -5, hGIII sPLA2 conf 15 and 535nm interf 0.
`CN1[C@H](Cc2ccccc2)COc2cc(N3CCSCC3)ccc2S1(=O)=O` gave HGIII-sPLA2 inh -2, PLCb3 inh 0 and PLC-gamma1 inh 2.
`C[N+](C)(C)CC/C=C1/c2ccccc2CSc2ccccc21` gave HGIII-sPLA2 inh 4, Arr AP2 block -19, proCasp7 act -20, PLCb3 inh -1, PLC-gamma1 inh 6 and procasp3 activ -16.
Cn1c(Cn2c3ccccc3c3ccccc32)n[nH]c1=S was read as HGIII-sPLA2 inh 7, Arr AP2 block -11, proCasp7 act -23, PLCb3 inh 0, PLC-gamma1 inh 3 and procasp3 activ -6.
Screening CCCCCCCCN1C(=O)[C@@H](CC(=O)NCc2ccc(C)o2)C[C@@]2(C(=O)OC)C1=C[C@H](C(C)C)O[C@@H]2C1CC1 returned HGIII-sPLA2 inh -17, PLCb3 inh 0 and PLC-gamma1 inh -4.
Screening CSCCCNC(=O)Cn1nc(Cc2ccncc2)c2ccccc2c1=O returned HGIII-sPLA2 inh 1, PLCb3 inh 2 and PLC-gamma1 inh -1.
Screening COc1cc2c(cc1OC)C(c1ccccc1N)=NCC2 returned HGIII-sPLA2 inh -5, Arr AP2 block 7, proCasp7 act 0, PLCb3 inh -3, PLC-gamma1 inh -3 and procasp3 activ 0.
`O=C(NC1CCCCC1)C(c1ccc(-c2ccccc2)cc1)n1c(=O)c(-c2ccco2)nc2ccccc21` (stereo not given) gave HGIII-sPLA2 inh 12, PLCb3 inh -26 and PLC-gamma1 inh -13.
`O=C1Nc2ccc(Br)cc2/C1=C/C(=O)c1ccc2c(c1)OCO2` gave HGIII-sPLA2 inh 26*, Arr AP2 block -18, proCasp7 act -3, PLCb3 inh -14, PLC-gamma1 inh -9, procasp3 activ -8, hGIII sPLA2 conf 42* and 535nm interf 14*.
Screening CC(C)C(N)c1csc(NC(=O)Nc2cccc(Cl)c2)n1 (stereo not given) returned HGIII-sPLA2 inh 22*, PLCb3 inh 2, PLC-gamma1 inh 4, hGIII sPLA2 conf 8 and 535nm interf -9.
CC(C)c1ccc(NC(=O)Nc2nc(C(N)COCc3ccccc3)cs2)cc1 (stereo not given) was read as HGIII-sPLA2 inh 22*, PLCb3 inh 9, PLC-gamma1 inh 1, hGIII sPLA2 conf 8 and 535nm interf -3.
Cc1cc(C)c2c(c1)/C(=N/Nc1ccc(S(N)(=O)=O)cc1[N+](=O)[O-])CCC2 was read as HGIII-sPLA2 inh 20*, Arr AP2 block 12, proCasp7 act 0, PLCb3 inh -9, PLC-gamma1 inh 2, procasp3 activ -6, hGIII sPLA2 conf 9 and 535nm interf 7.5*.
Screening CCCCC(=O)Nc1ccc(NC(=S)NC(=O)c2ccco2)cc1OC returned HGIII-sPLA2 inh 31*, Arr AP2 block 9, proCasp7 act -2, PLCb3 inh -7, PLC-gamma1 inh 5, procasp3 activ -18, hGIII sPLA2 conf 18 and 535nm interf -9.
`O=C(CSc1nc2ccccc2s1)NNC(=S)Nc1ccc(Cl)cc1` gave HGIII-sPLA2 inh 26*, Arr AP2 block -7, proCasp7 act -15, PLCb3 inh -4, PLC-gamma1 inh -7, procasp3 activ -8, hGIII sPLA2 conf 7 and 535nm interf 3.
CC(C)c1nccn1S(=O)(=O)c1cccc([N+](=O)[O-])c1 was read as HGIII-sPLA2 inh 19*, Arr AP2 block 24, proCasp7 act 3, PLCb3 inh -2, PLC-gamma1 inh 0, procasp3 activ -7, hGIII sPLA2 conf 6 and 535nm interf -2.
`CC(=O)N[C@@H](C)CCc1ccc(Oc2ccc(OC(C)C)nc2)cc1` gave HGIII-sPLA2 inh -3, PLCb3 inh 3 and PLC-gamma1 inh 3.
Screening CCc1ccc(N2C(=O)C[C@@](C#N)(C(=O)OC)[C@H]2c2ccccc2)cc1 returned HGIII-sPLA2 inh -2, PLCb3 inh 1 and PLC-gamma1 inh 2.
